Test results as given in ChEMBL document CHEMBL4622996, “Discovery of Vixotrigine: A Novel Use-Dependent Sodium Channel Blocker for the Treatment of Trigeminal Neuralgia” (ACS Med Chem Lett, 2020).
Activity calls are given as the source filed them. No cut-off for these calls is given here.

Tests used:
[1] = Half life in monkey at 0.5 mg/kg, iv; type: ADME, organism-based, Macaca mulatta; details: rhesus monkey, in vivo
[2] = Oral bioavailability in dog at 3 mg/kg; type: ADME, organism-based, Canis lupus familiaris; details: in vivo
Rattus norvegicus [3] = test: Antiinflammatory activity in complete Freund's adjuvant-induced rat model assessed as inhibition of CFA-induced hypersensitivity to pain administered orally at a single dose; type: functional; details: po
[4] = Free plasma concentration in rat model of chronic constriction injury-induced neuropathic pain at 5 mg/kg, po BID administered 22 days post surgery and measured on day 8 at 0.5 hrs post-dose; type: ADME, organism-based; details: in vivo
Outline: (§1)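 Chronic constriction injury neuropathic pain model in rat; oral dosing at 0.5 or 5 mg/kg BID starting day 22; mechanical allodynia read after 6 and 8 days of dosing; gabapentin 30 mg/kg po BID as positive control. Free plasma levels sampled on day 8, 0.5 h postdose.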

[5] = Free plasma concentration in rat model of chronic constriction injury-induced neuropathic pain at 0.5 mg/kg, po BID administered 22 days post surgery and measured on day 8 at 0.5 hrs post-dose; type: ADME, organism-based; details: in vivo; outline: as §1
Rattus norvegicus [6] = test: Antinociceptive activity in rat model of chronic constriction injury-induced neuropathic pain assessed as inhibition of mechanical allodynia at 0.5 to 5 mg/kg, po BID administered 22 days post surgery and measured after 6 to 8 days; type: functional, organism-based; outline: as §1
[7] = Total blood clearance in rat blood at 0.5 mg/kg, iv; type: ADME, organism-based
[8] = Ratio of drug level in brain to blood in rat; type: ADME, tissue-based; details: read-out: Kbb
[9] = Half life in rat at 0.5 mg/kg, iv; type: ADME, organism-based; details: in vivo
[10] = Tmax in rat at 3 mg/kg, po; type: ADME, organism-based; details: in vivo
[11] = Cmax in rat at 3 mg/kg, po; type: ADME, organism-based; parameters: dose 3 mg/kg, route oral; details: in vivo
[12] = Volume of distribution in steady state in dog at 0.5 mg/kg, iv; type: ADME, organism-based, Canis lupus familiaris; details: in vivo, read-out: Vdss
[13] = target: Voltage-gated inwardly rectifying potassium channel KCNH2 (Homo sapiens, UniProt Q12809); test: Inhibition of human ERG
Cytochrome P450 2C9 = Cytochrome P450 2C9 (Homo sapiens, UniProt P11712); test: Inhibition of CYP2C9 (unknown origin); type: ADME
[14] = target: T1, Broad substrate specificity ATP-binding cassette transporter ABCG2 (Homo sapiens, UniProt Q9UNQ0); test: Inhibition of BCRP (unknown origin)
T1 sequence (Q9UNQ0 whole entry): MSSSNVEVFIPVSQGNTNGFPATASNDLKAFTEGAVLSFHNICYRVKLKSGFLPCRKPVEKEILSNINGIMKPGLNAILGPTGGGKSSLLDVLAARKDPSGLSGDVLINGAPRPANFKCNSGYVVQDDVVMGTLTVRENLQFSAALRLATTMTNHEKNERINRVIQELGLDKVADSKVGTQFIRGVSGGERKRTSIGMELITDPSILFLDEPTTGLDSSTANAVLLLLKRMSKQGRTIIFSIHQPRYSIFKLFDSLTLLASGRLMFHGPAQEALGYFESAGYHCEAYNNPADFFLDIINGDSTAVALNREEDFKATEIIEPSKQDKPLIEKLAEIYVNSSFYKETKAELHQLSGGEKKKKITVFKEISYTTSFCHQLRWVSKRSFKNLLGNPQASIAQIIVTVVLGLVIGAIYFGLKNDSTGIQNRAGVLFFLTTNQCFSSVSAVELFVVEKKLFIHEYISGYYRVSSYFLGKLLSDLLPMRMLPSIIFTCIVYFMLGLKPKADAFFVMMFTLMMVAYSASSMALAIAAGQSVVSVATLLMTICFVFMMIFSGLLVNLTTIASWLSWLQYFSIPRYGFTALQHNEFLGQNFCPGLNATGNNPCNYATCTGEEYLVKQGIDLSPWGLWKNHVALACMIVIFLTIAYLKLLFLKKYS

[15] = target: T2, Solute carrier organic anion transporter family member 1B3 (Homo sapiens, UniProt Q9NPD5); test: Inhibition of OATP1B3 (unknown origin)
T2 sequence (Q9NPD5 whole entry): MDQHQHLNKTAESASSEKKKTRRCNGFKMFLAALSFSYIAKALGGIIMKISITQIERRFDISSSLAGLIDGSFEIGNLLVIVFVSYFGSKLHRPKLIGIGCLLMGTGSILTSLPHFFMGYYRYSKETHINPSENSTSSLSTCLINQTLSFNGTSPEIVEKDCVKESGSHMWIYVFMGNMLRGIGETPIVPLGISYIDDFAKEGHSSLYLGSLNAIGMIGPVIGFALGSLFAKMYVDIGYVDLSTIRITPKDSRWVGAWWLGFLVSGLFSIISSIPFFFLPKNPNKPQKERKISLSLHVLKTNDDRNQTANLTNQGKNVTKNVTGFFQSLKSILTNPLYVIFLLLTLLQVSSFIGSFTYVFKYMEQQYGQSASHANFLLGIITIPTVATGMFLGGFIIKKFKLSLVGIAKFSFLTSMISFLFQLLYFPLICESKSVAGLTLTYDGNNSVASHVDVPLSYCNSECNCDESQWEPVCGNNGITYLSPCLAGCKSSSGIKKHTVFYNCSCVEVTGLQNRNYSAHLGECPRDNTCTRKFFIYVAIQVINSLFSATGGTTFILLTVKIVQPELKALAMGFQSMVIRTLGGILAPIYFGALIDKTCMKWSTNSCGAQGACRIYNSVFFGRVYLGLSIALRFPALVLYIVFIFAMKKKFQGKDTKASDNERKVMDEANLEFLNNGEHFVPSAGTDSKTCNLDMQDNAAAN

[16] = target: T3, Solute carrier family 22 member 2 (Homo sapiens, UniProt O15244); test: Inhibition of OCT2 (unknown origin)
T3 sequence (O15244 whole entry): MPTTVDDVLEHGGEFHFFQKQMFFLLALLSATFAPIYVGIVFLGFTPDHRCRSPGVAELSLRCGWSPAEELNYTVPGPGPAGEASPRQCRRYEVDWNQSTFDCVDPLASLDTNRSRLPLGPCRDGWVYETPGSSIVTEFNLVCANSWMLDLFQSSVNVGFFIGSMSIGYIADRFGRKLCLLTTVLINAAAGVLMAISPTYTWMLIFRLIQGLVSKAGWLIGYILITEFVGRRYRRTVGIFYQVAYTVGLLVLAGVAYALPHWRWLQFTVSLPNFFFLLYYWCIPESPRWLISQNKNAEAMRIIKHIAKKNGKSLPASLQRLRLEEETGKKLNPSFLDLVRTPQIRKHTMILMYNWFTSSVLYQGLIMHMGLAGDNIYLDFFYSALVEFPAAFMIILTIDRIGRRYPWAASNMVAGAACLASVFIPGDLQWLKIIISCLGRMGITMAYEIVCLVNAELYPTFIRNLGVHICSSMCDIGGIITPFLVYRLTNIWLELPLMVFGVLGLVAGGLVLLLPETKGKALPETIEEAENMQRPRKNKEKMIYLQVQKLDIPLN

Voltage-gated inwardly rectifying potassium channel KCNH2, sequence (Q12809 whole entry): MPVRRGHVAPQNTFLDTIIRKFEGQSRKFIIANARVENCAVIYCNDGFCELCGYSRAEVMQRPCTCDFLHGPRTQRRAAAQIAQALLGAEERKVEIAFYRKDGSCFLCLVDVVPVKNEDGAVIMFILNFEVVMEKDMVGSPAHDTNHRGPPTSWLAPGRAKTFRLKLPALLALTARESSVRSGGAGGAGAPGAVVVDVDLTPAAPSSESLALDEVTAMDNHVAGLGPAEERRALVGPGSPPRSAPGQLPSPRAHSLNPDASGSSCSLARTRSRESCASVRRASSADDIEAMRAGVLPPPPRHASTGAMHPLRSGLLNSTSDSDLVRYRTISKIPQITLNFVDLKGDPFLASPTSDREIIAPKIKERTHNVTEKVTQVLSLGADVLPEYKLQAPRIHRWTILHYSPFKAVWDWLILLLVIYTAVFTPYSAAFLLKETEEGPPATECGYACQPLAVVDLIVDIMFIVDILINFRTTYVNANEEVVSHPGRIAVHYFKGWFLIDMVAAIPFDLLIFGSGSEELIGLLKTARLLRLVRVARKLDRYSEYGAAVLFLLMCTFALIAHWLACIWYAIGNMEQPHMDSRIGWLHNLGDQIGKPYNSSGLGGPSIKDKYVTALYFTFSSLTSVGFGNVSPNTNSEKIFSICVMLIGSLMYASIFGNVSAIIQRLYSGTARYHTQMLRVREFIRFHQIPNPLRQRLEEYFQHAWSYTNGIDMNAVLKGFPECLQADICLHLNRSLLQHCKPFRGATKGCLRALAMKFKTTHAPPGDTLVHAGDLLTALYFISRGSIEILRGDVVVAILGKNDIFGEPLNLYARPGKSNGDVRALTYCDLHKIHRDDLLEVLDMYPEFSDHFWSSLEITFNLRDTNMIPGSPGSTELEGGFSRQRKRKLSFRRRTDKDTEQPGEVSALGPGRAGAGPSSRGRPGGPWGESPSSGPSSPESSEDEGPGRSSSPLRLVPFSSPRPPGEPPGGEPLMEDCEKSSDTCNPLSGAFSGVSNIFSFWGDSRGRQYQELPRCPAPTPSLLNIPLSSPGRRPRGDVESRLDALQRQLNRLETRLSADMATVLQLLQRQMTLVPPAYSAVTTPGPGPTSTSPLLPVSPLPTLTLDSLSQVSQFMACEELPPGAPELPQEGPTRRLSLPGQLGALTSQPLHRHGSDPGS
Cytochrome P450 2C9, sequence (P11712 whole entry): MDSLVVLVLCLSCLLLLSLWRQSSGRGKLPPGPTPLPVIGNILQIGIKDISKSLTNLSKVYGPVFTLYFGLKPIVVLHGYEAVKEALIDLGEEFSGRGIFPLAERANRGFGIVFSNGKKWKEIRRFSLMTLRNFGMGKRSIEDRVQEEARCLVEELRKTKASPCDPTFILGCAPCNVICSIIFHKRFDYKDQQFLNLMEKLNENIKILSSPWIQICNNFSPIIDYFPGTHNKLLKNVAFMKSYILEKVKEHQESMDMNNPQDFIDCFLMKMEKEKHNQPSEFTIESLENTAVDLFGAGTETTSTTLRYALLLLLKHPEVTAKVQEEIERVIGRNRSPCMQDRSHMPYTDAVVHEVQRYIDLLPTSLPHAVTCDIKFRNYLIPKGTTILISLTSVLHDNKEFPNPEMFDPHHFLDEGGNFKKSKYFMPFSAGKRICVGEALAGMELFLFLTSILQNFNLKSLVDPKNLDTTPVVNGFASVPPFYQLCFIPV

Cl.NC(=O)[C@@H]1CC[C@H](c2ccc(OCc3ccccc3F)cc2)N1 [RAXATRIGINE HYDROCHLORIDE]
half-life [1]: 300 min | bioavailability [2]: 57% | ED50 (Rattus norvegicus [3]): 0.91 mg/kg | Cp(f) [4]: 23.4 ng/mL | Cp(f) [5]: 1.9 ng/mL | Activity (Rattus norvegicus [6]): Active | clearance [7]: 39 mL/min/kg | Kp [8]: 6.8 | half-life [9]: 48 min | Tmax [10]: 30 min | Cmax [11]: 226 ng/mL | Vd [12]: 2 L/kg | IC50 [13]: 12.6 µM | IC50 (Cytochrome P450 2C9): > 100 µM | inhibition (INH) [14]: Not Active | inhibition (INH) [15]: Not Active | inhibition (INH) [16]: Not Active
